Assay [1] concerns Myc-tagged p110α-H1047R I800M. It counts as biochemical, human. The note with it: I800M vs p110α-H1047R, 10 μM ATP.
The subject of assay [2] is MCF10A cells expressing p110α-H1047R L814C. Put plainly: MCF10A EGF-independent growth. It counts as cell-based, human. The note with it: media lacking EGF, Alamar Blue. In a few lines:
(§1)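 MCF10A cells were retrovirally transduced with pMIG p110α-H1047R mutants (IRES-GFP) after EcoR nucleofection, then FACS-sorted to >95% GFP+. Cells were seeded at 2 × 10^3 per 96-well in growth medium, and after 2 days switched to EGF-free medium with PI3K inhibitors (DMSO stocks 1:1000). Every 2 days: resazurin (120 µg/ml stock, 1:20) added for 2 h at 37°C plus 15 min RT, fluorescence read at ex 520/em 590 nm, and medium refreshed. Mean ± SEM.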
For orientation: The colour change of resazurin is a common sign of viable cells or microbes.

Assay [3] concerns phospho-Akt (Thr308, Ser473) in I800L MCF10A cells. The assay is described as follows: Phospho-Akt western blot, I800L MCF10A cell line. The note with it: for resistance of phospho-Akt levels: 1 hour treatment, serial dilutions; for change in inhibitor sensitivity of phospho-308 Akt: seen in phospho-308 Akt but not phospho-473. It counts as cell-based, human. On the technique in general: A western blot detects proteins with antibodies after separation by electrophoresis.

The test system of assay [4] is Myc-tagged p110α-H1047R L814C. Type of assay: biochemical, human. The note with it: L814C vs p110α-H1047R, 10 μM ATP.
Assay [5] relates to phospho-Akt (Thr308, Ser473) in L814C MCF10A cells. Put plainly: Phospho-Akt western blot, L814C MCF10A cell line. Type of assay: cell-based, human. The note with it: 1 hour treatment, serial dilutions.
For assay [6], the system named is MCF10A cells expressing p110α-H1047R I800M. Put plainly: MCF10A EGF-independent growth. It counts as cell-based, human. The note with it: media lacking EGF, Alamar Blue. In a few lines: as §1
Assay [7] concerns the target Myc-tagged p110α-H1047R I800L (Homo sapiens, UniProt P42336, H1047R/I800L). Put plainly: In vitro PI3K assay, I800L mutant. The note with it: I800L vs p110α-H1047R, 10 μM ATP. It counts as biochemical.
Assay [8] concerns MCF10A cells expressing p110α-H1047R I800L. The assay is described as follows: MCF10A EGF-independent growth. It counts as cell-based, human. The note with it: media lacking EGF, Alamar Blue. In a few lines:
as §1

The test system of assay [9] is YRP1-pURA3-2μ-GAL1-p110αH1047R-CAAX. The assay is described as follows: Reverse halo assay. Type of assay: cell-based, S. cerevisiae. The note with it: 10 μl of a 10 mM DMSO stock spotted on cellulose disc, SD −URA +Galactose.
Assay [10] has as its system PI4KIIIβ with the mutation corresponding to Y836M. The note with it: ref Balla et al., 2008; cited from earlier work.
The subject of assay [11] is phospho-Akt (Thr308, Ser473) in I800M MCF10A cells. The assay is described as follows: Phospho-Akt western blot, I800M MCF10A cell line. Type of assay: cell-based, human. The note with it: 1 hour treatment, serial dilutions.
Assay [12] deals with drug-permeablized YRP1 strain expressing p110α-CAAX. The assay is described as follows: Rescue of PI3K-induced growth inhibition, yeast serial dilutions. The note with it: 5 μM PI-103, galactose. Type of assay: cell-based, S. cerevisiae.
The test system of assay [13] is phospho-Akt in p110α-expressing MCF10A cell lines. It counts as cell-based, human. The note with it: 30 μM PI-103, 1 hour, after 24 hours EGF starvation, all cell lines. An outline of the steps: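 GFP-sorted MCF10A lines transduced with p110α mutants, at 40-70% confluence, were starved 24 h in MCF10A medium lacking EGF and insulin. They were then given normal growth medium and/or inhibitor (DMSO control) for 60 min. Cells were lysed in PI3K lysis buffer (50 mM Tris pH 7.4, 300 mM NaCl, 1% Triton X-100, phosphatase/protease inhibitors) and western blotted for phospho-Akt.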

Assay [14] deals with wild-type AFS92 strain expressing p110α-CAAX. The assay is described as follows: Rescue of PI3K-induced growth inhibition, yeast serial dilutions. It counts as cell-based, S. cerevisiae. The note with it: 5 μM PI-103, galactose.
The subject of another assay is p110α. The note with it: ref Brunn et al., 1996; Vlahos et al., 1994; cited from earlier work.
For assay [15], the system named is S. cerevisiae overexpressing membrane-localized p110α. The note with it: ref Rodriguez-Escudero et al., 2005; cited from earlier work.

Chain of Myc-tagged p110α-H1047R I800L (P42336 whole entry I800L/H1047R): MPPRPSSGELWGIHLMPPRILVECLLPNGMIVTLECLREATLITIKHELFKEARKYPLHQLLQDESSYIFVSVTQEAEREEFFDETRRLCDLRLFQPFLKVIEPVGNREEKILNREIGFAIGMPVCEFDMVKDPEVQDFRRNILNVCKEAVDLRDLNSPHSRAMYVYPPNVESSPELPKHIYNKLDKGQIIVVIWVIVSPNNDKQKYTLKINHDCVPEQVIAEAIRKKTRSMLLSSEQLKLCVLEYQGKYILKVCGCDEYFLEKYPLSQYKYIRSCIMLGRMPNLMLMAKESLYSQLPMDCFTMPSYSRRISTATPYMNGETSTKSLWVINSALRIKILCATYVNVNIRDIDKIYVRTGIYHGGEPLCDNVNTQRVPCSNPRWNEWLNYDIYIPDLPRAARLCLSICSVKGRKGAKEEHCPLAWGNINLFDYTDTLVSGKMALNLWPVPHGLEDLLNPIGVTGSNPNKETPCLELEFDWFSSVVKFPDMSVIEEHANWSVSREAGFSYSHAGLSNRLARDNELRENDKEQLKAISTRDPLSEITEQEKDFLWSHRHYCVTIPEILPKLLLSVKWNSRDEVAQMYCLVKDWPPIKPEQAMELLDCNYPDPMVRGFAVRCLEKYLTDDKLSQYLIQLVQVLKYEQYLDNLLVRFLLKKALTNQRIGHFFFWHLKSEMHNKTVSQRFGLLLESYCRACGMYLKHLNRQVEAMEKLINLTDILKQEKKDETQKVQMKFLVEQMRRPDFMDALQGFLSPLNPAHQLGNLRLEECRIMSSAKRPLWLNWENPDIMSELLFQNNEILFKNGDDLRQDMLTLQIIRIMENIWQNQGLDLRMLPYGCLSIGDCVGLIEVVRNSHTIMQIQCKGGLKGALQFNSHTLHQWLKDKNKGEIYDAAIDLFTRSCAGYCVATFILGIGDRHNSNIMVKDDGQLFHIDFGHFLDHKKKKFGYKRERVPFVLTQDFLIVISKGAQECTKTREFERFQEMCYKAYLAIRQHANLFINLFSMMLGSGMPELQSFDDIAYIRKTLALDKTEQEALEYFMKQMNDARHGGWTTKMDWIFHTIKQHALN

For `COc1ccc2c(c1OC)N=C(NC(=O)c1cccnc1)N1CCN=C21` [PIK-90], the “decrease in inhibitor potency (mutant IC50 / WT IC50)” value in assay [1] and in assay [7] was 5-10 fold in each case. Besides, the “sensitization of cell growth” value in assay [2] was “strong sensitization”. In addition, the “resistance of phospho-Akt levels” value in assay [3] is given as “approximately 3 fold”. Besides, the “drug sensitization (mutant IC50 / WT IC50)” value in assay [4] is listed as “more than 10 fold”. Further, in assay [5], the “sensitization of phospho-Akt levels” value is “approximately 5 fold”. Moreover, the “inhibitor resistance of EGF-independent growth” value (from here on “inhibitor resistance”) in [6] and in assay [8] was “most pronounced” throughout.

As for `COC[C@H]1OC(=O)c2coc3c2[C@@]1(C)C1=C(C3=O)[C@@H]2CCC(=O)[C@@]2(C)C[C@H]1OC(C)=O` [wortmannin], the “growth halo in reverse halo assay” value in assay [9] was “did not produce growth halos”. Also, in assay [10], the “drug resistance of active mutant kinase” value is reported as “resistant”.

With `Cn1c(=O)n(-c2ccc(C(C)(C)C#N)cc2)c2c3cc(-c4cnc5ccccc5c4)ccc3ncc21` [BEZ-235], the “sensitization of cell growth” value in [2] is reported as “minimal or no sensitization”. In addition, in assay [3], the “resistance of phospho-Akt levels” value is given as “Significant resistance is not observed” and the “change in inhibitor sensitivity of phospho-308 Akt” value is on record as “sensitization”. For the same compound, in assay [11], the “resistance of phospho-Akt levels” value is given as “Significant resistance is not observed”. For the same compound, the “sensitization of phospho-Akt levels” value in [5] is “sensitization is seen”. Besides, in assay [6], the “inhibitor resistance” value is recorded as “less dramatic”. For the same compound, in [7], the “change in inhibitor sensitivity in vitro” value is listed as “sensitized”. Also, in assay [8], the “inhibitor sensitization of EGF-independent growth” value is “sensitized”.

Regarding `Oc1cccc(-c2nc(N3CCOCC3)c3oc4ncccc4c3n2)c1` [PI-103], the “rescue of PI3K-induced growth inhibition” value in assay [12] is given as “completely rescues growth”; in [14], “only partially rescues growth”. Further, the “decrease in inhibitor potency (mutant IC50 / WT IC50)” value in assay [1] and in assay [7] was 5-10 fold each time. For the same compound, the “block of phospho-Akt stimulation by EGF-containing media” value in assay [13] is “blocked”. Besides, in assay [2], the “sensitization of cell growth” value is recorded as “minimal or no sensitization”. The “resistance of phospho-Akt levels” value in assay [3] and in assay [11] was “Significant resistance is not observed” in each case. The “change in inhibitor sensitivity of phospho-308 Akt” value in assay [3] is reported as “Slight resistance”. Also, the “inhibitor resistance” value in assay [6] and in [8] was “less dramatic” each time.

Turning to `O=c1cc(N2CCOCC2)oc2c(-c3ccccc3)cccc12` [LY294002, 2-(4-morpholinyl)-8-phenyl-4H-1-benzopyran-4-one], the “growth halo in reverse halo assay” value in assay [9] is reported as “did not produce growth halos”. Moreover, in the assay with p110α, the “potency as inhibitor of p110α and other PI3K family members” value is “only a μM inhibitor”. Also, in [15], the “reversal of p110α-induced growth inhibition” value is reported as “partially reversed”.

In the case of `CC(=O)Nc1nc(C)c(-c2ccc(Cl)c(S(=O)(=O)NCCO)c2)s1` [PIK-93], the “decrease in inhibitor potency (mutant IC50 / WT IC50)” value in assay [1] and in assay [7] was 5-10 fold each time. For the same compound, in [10], the “drug resistance of active mutant kinase” value was “resistant”. The “sensitization of cell growth” value in assay [2] is given as “strong sensitization”. The “resistance of phospho-Akt levels” value in assay [3] is “approximately 3 fold”; in assay [11], “approximately 10 fold”. Also, the “drug sensitization (mutant IC50 / WT IC50)” value in assay [4] is listed as “approximately 100 fold”. The “sensitization of phospho-Akt levels” value in assay [5] is reported as around 30 fold. Further, the “inhibitor resistance” value in assay [6] and in [8] was “most pronounced” throughout.

Turning to `Cc1ccc([N+](=O)[O-])cc1S(=O)(=O)N(C)/N=C/c1cnc2ccc(Br)cn12` [PIK-75], the “growth halo in reverse halo assay” value in assay [9] is “produced only a thin ring of growth”.

The values are drawn from article PMC2720137 (Cancer cell, 2008).
